Results: ChEMBL document CHEMBL4000159, “Bartolosides E-K from a Marine Coccoid Cyanobacterium” (J Nat Prod, 2016)

How the values were obtained:
Assay type in all cases: functional, cell-based
T47D = assay: Cytotoxicity against human T47D cells assessed as decrease in cell viability after 48 hrs by MTT assay
Procedure, shortened: (§1)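 Cells grown in DMEM Glutamax with 10% FBS, 2.5 μg/mL fungizone, 100 IU/mL penicillin and 100 μg/mL streptomycin. Seeded at 3.3 × 10^4 cells/mL and left 24 h (37 °C, 5% CO2) to adhere. Pure compounds added as dilutions from 50 to 0.003 μg/mL for 48 h. MTT 0.5 mg/mL for 3 h, formazan dissolved in DMSO, absorbance read at 550 nm. Triplicates averaged; IC50 taken from dose–response curves.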

RKO = assay: Cytotoxicity against human RKO cells assessed as decrease in cell viability after 48 hrs by MTT assay; procedure, shortened: as §1
MG-63 = assay: Cytotoxicity against human MG63 cells assessed as decrease in cell viability after 48 hrs by MTT assay; settings: MG-63, 48 h; procedure, shortened: as §1

CCCCCCC(Cl)CCCCCc1c(O)cc(CCCCCCC(Cl)CCCC)cc1O[C@@H]1OC[C@@H](O)[C@H](O)[C@H]1O (some centres undefined)
IC50 (T47D): 22 µM
IC50 (RKO): 40 µM
IC50 (MG-63): 39 µM

CCCCCCCCCC(Cl)CCCCCc1cc(O)c(CCCCCC(Cl)CCCCCC)c(O[C@@H]2OC[C@@H](O)[C@H](O)[C@H]2O)c1 (some centres undefined)
IC50 (T47D): > 10 µM
IC50 (RKO): > 10 µM
IC50 (MG-63): > 10 µM

CCCCCCC(Cl)CCCCCc1cc(O)c(CCCCCC(Cl)CCCCCC)c(O[C@@H]2OC[C@@H](O)[C@H](O)[C@H]2O)c1 (some centres undefined)
IC50 (T47D): > 10 µM
IC50 (RKO): > 10 µM
IC50 (MG-63): > 10 µM

CCCCCCCC(Cl)(Cl)CCCCCc1cc(O)c(CCCCCC(Cl)CCCCCC)c(O[C@@H]2OC[C@@H](O)[C@H](O)[C@H]2O)c1 (some centres undefined)
IC50 (T47D): 59.8 µM
IC50 (RKO): > 10 µM
IC50 (MG-63): > 10 µM

CCCCCCCC(Cl)CCCCCc1cc(O)c(CCCCCC(Cl)CCCCCC)c(O[C@@H]2OC[C@@H](O)[C@H](O)[C@H]2O)c1 (some centres undefined)
IC50 (T47D): 23 µM
IC50 (RKO): 40 µM
IC50 (MG-63): 22 µM

CCCCCCCCC(Cl)CCCCCc1cc(O)c(CCCCCC(Cl)CCCCCC)c(O[C@@H]2OC[C@@H](O)[C@H](O)[C@H]2O)c1 (some centres undefined)
IC50 (T47D): > 10 µM
IC50 (RKO): > 10 µM
IC50 (MG-63): > 10 µM

CCCCCCCCCCCCCc1cc(O)c(CCCCCC(Cl)CCCCCC)c(O[C@@H]2OC[C@@H](O)[C@H](O)[C@H]2O)c1 (some centres undefined)
IC50 (T47D): > 10 µM
IC50 (RKO): > 10 µM
IC50 (MG-63): > 10 µM

CCCCCCCCCCCc1cc(O)c(CCCCCC(Cl)CCCCCC)c(O[C@@H]2OC[C@@H](O)[C@H](O)[C@H]2O)c1 (some centres undefined)
IC50 (T47D): > 10 µM
IC50 (RKO): > 10 µM
IC50 (MG-63): > 10 µM
